Measured values pooled from the literature.
Cell line: MDA-MB-231
Read-out: cell growth or viability

O=C(O)CCCc1ccc(N(CCCl)CCCl)cc1 — IC50 (CCK-8; 48 h): > 50 µM
CO[C@]1([C@@H]2CSC(=O)N2C(=O)c2ccccc2)C[C@H]2C[C@@H](CC[C@H](C)/C=C\C=C\CC/C(C)=C\C(=O)O2)O1 — IC50 (MTT; 72 h): 4.48 µM
COc1c(O)cc2oc3cc(O)c(CC=C(C)C)c(O)c3c(=O)c2c1CC=C(C)C — IC50 (48 h): 20.7 µM
COC1(C2CSC(=O)N2)CC2CC(CCC(C)C=CC=CCCC(C)=CC(=O)O2)O1 (stereo not shown) — IC50 (MTT; 72 h): 23.4 µM
N.N.[Cl][Pt][Cl] — IC50 (SRB): 12.2 µM
Nc1cc(I)c(I)cc1N — IC50 (72 h): 65 µM
CCC1(c2ccc(N)cc2)CCC(=O)NC1=O (stereo not shown) — IC50 (CCK-8; 48 h): > 50 µM
C/C1=C/C(=O)O[C@@H]2C[C@@H](CC[C@H](C)/C=C\C=C\CC1)O[C@@](OC(=O)c1ccccc1)([C@@H]1CSC(=O)N1)C2 — IC50 (MTT; 72 h): 5.05 µM
N.N.[Cl][Pt][Cl] — IC50 (48 h): 27.5 µM
COC(C(=O)N1C(=O)SCC1C1(OC)CC2CC(CCC(C)C=CC=CCCC(C)=CC(=O)O2)O1)c1ccccc1 (stereo not shown) — IC50 (MTT; 72 h): 26.2 µM
O=C1[O][Pt]2([NH][C@@H]3CCCC[C@H]3[NH]2)[O]C1=O — IC50 (MTT; 96 h): 2.6 µM
Cn1c(CCCC(=O)O)nc2cc(N(CCCl)CCCl)ccc21 — IC50 (MTT): 13.3 µM
CCCc1cc(=O)n2nc(NCc3c(F)cc(Cl)cc3F)c(C#N)c2[nH]1 — IC50 (ATP luminescence; 72 h): > 50 µM
